Compound activity (PubChem BioAssay)
KCNK9 inh – inhibitors of human KCNK9 two-pore domain potassium channel | B-score at 10 µM | HEK293 KCNK9, FluxOR thallium flux fluorescence; hits give low values | actives 1.2% (n = 310,000);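 active = ratio B-score over 3 SD below the library mean, with starting fluorescence within 5 SD of its mean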;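 also: negative B-score means less thallium flux so channel inhibition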
KCNQ1 pot – potentiators or activators of human KCNQ1 potassium channel; actives 0.35% (n = 310,000); P51787; CHO-K1 KCNQ1, thallium flux FluxOR fluorescence; hits give high values; AID 2648; B-score at 10 µM;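 active = fluorescence ratio B-score, a plate-corrected score, at least three library SD, with initial intensity B-score within 5 SD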
Target sequence (P51787 whole entry, looked up): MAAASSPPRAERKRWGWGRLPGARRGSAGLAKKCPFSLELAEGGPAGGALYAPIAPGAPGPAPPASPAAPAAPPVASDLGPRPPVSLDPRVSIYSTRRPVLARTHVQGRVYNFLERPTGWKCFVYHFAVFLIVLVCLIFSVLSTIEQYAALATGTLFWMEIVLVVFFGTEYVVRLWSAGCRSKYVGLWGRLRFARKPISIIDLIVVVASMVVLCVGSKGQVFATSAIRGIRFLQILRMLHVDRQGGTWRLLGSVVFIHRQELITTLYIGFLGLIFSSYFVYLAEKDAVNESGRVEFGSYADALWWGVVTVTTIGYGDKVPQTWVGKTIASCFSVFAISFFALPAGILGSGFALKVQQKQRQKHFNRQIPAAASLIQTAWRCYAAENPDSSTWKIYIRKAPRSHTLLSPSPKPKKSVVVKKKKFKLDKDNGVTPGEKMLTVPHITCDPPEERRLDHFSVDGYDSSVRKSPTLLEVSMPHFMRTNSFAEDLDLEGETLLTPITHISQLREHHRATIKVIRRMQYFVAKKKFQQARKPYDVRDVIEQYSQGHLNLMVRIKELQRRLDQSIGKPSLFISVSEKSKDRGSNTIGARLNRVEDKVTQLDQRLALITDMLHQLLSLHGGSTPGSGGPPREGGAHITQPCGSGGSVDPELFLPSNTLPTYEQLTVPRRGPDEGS
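Medium – assay buffer, equal DMSO in all wells · Material – CHO-K1 cell line with stable KCNQ1 potassium channel expression · Signal – kinetic FluxOR thallium fluorescence, 10-s 1-Hz baseline, 110-s post-stimulus read · Compound – single concentration per compound, DMSO matched to controls · Schedule – 37 °C overnight plating, 90-min dark dye load, 20-min compound pretreatment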
hERG rescue – shields human hERG channel from block by proarrhythmic agents | activation (rescue from dofetilide block), less the hit threshold, % at 10 µM | actives 0.51% (n = 310,000) | Q12809 | AID 1511 | CHO-hERG, FluxOR thallium flux, dofetilide IC70 present;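 active = activation above the mean of controls blocked by dofetilide plus 5 SD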;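 also: thallium influx through hERG after potassium depolarization seen as dye fluorescence rise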
KCNQ1 block – inhibitors of human KCNQ1 potassium channel; CHO-K1 KCNQ1, FluxOR thallium flux fluorescence; hits give high values; B-score at 10 µM; P51787; actives 1.3% (n = 310,000);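 active = compounds whose thallium flux B-score, printed positive for inhibition, exceeds three library SD while starting fluorescence stays within three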;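 also: channel opened by potassium depolarization with thallium stimulus after 20 min compound exposure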
PHOSPHO1 inh – blocks human PHOSPHO1 phosphatase activity; inhibition, % at 13.3 µM; AID 1565; recombinant PHOSPHO1, absorbance phosphatase assay; actives 1.1% (n = 290,000); in the data active = inhibition above about 60%
KCNK3 block – human KCNK3 channel inhibition, primary screen; CHO-KCNK3 thallium flux, FluxOR fluorescence; hits give low values; AID 602410; B-score at 10 µM; actives 0.84% (n = 340,000);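 active = B-score under library mean minus 4 SD, starting fluorescence ratio at most library mean plus 5 SD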;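 also: more negative B-score means stronger inhibition of thallium flux through KCNK3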
* = called active by the depositor; i = inactive; · = no result given. Sampled rows, rich in hits. Any-hit rate of the full collection: about 4%.

SMILES	KCNK9 inh	KCNQ1 pot	hERG rescue	KCNQ1 block	PHOSPHO1 inh	KCNK3 block
O=C(Nc1cccc(-c2nnc(-c3ccco3)o2)c1)c1ccccc1	-6.9*	i	-15	i	42	i
C/C(=N\N=C(c1ccccc1)c1ccccc1)c1cccs1	i	i	-12	6*	-6	i
Cc1[nH]c2ccccc2c1/C=N/Nc1cccc(C(=O)O)c1	i	i	-6	i	61*	i
O=C(c1cc(COc2cccc(C(F)(F)F)c2)on1)N1CCC(c2ccccc2)CC1	i	i	-5	i	37	i
O=S1(=O)CCN(C(CCO)c2cccc(C(F)(F)F)c2)CC1 (centres undefined)	i	i	-4	i	4	i
O=c1c2ccccc2c(C=NCCc2ccccc2)c(O)n1Cc1ccccc1	i	i	-14	6*	-20	i
COC(=O)C(CC(C)C)NC(=O)CSc1nc(-c2ccccc2)c(C#N)c(=O)[nH]1 (centres undefined)	i	i	5.3*	i	9	i
Cc1onc(-c2ccccc2)c1-c1csc(N/N=C/c2ccccc2Cl)n1	i	i	-7	9*	44	i
Cc1cc(NC(=O)Nc2cccc(C(F)(F)F)c2)n(C)n1	i	i	-8	6*	-16	i
O=C(NCCN1CCOCC1)Nc1ccc(F)cc1	i	i	-9	i	45	i
Cc1ccc(Nc2nc(C)cs2)cc1	i	i	-2	i	65*	i
O=C(O)c1cccc(-n2nnnc2SCc2ccccc2Cl)c1	i	i	-2	i	24	i
CC(=O)c1ccc(OCc2cc(C(=O)N3CCC(c4ccncc4)CC3)no2)cc1	i	i	-15	i	20	i
Cc1cccc(C(=O)N2CCCC(N3CCN(c4ccccc4F)CC3)C2)n1 (centres undefined)	i	i	-10	i	8	i
O=C(CNC(=O)c1ccccc1F)Nc1ccccc1C(F)(F)F	i	i	-12	i	69*	i
COc1ccc(C(=O)CC(=O)C(=O)Nc2cc(OC)ccc2OC)cc1	i	i	-3	i	31	i
CCOC(=O)c1c(NC(=O)c2ccccc2Br)sc2c1CCc1ccccc1-2	i	i	-15	i	71*	i
O=C(O)C1Sc2[nH]c(=O)sc2C2c3cc(Cl)ccc3OC(=O)C12 (centres undefined)	i	i	-16	i	89*	i
Cc1cc(C)c(OCC(=O)Nc2cccc(NC(=O)c3ccco3)c2)c(Br)c1	-7.9*	i	-10	i	-6	i
COC(=O)c1sc(NC(=O)c2ccco2)nc1C	i	i	-5	i	3	i
Cc1cc(C(=O)CSc2cccc[n+]2[O-])c(C)n1-c1ccc(OC(F)F)cc1	i	i	-16	i	16	i
Cc1onc(-c2ccccc2)c1-c1ccnn1C(=O)NC(C)C	i	i	-3	i	15	i
CC(/C=N/n1c(-c2cc(C)[nH]n2)n[nH]c1=S)=C\c1ccco1	i	i	-7	i	36	i
COc1ccc(-c2oc3ccc(-c4ccc(OC)nc4)cc3c2C#CC2(O)CCCCC2)cc1	i	i	5.5*	i	-13	i
CC12CCC(C(=O)N(CSC(=S)N/N=C\c3ccccc3)C1=O)C2(C)C (centres undefined)	i	15*	1	i	-6	i
SMILES	KCNK9 inh	KCNQ1 pot	hERG rescue	KCNQ1 block	PHOSPHO1 inh	KCNK3 block
C=CCn1c(-c2ccoc2C)n[nH]c1=S	i	i	-8	i	81*	i
CCOC(=O)C1CCN(S(=O)(=O)c2cccc3nonc23)CC1	i	i	14*	i	7	i
Cc1nc2c3ccccc3n(Cc3ccccc3F)c2s1	i	i	-4	i	4	i
CC(=O)c1cccc(NC(=S)NC(=O)c2cccc(C)c2)c1	i	i	-8	i	3	i
Cc1cc(CSc2ccccc2)ccc1NC(=O)c1cccc([N+](=O)[O-])c1	i	i	-7	i	-11	i
CN1CCN(C(=S)c2cn(Cc3ccc(F)cc3)c3ccccc23)CC1	i	i	-11	i	8	i
Cc1cc(C)cc(NC(=O)C(OC(=O)c2ccc([N+](=O)[O-])o2)c2ccccc2)c1 (centres undefined)	i	i	-2	i	-2	i
COc1ccccc1/C=C/C=N/n1c(-c2n[nH]c3c2CCC3)n[nH]c1=S	i	i	-6	i	23	i
CCn1c(COc2ccc(C(C)C)cc2)nnc1SCC(=O)Nc1nccs1	i	i	-5	i	97*	i
NC(=S)N/N=C1\CC(n2nnnc2-c2ccccc2Cl)C2COC1O2 (centres undefined)	i	i	-10	i	-19	i
CN1C(=O)CC[C@H]1c1cccnc1	i	i	-4	i	·	·
COc1ccc(-c2n[nH]c(=S)o2)c(OC)c1	i	i	-4	i	103*	i
COc1ccc(OC)c(Nc2nc(-c3sc(C)nc3C)cs2)c1	i	i	-22	i	25	i
O=C(Nc1cccc(Cl)c1)Nc1nc(-c2ccc(Cl)cc2)cs1	i	i	-8	8*	6	i
COc1cc(C(=O)NC(=S)N(CCc2ccccc2)CCc2ccccc2)cc(OC)c1OC	i	29*	-3	i	-13	i
O=C(NC(=S)Nc1nc2ccccc2s1)c1ccco1	i	34*	9.2*	i	6	i
CCOC(=O)C1=C(C)N=c2s/c(=C/c3ccco3)c(=O)n2C1c1cccc(OC)c1 (centres undefined)	i	i	-11	i	66*	·
Cc1cccc(NC(=S)NC(=O)c2ccc(Br)o2)c1C	i	i	46*	i	34	i
CCOc1cc(C2NC(=O)c3ccccc3O2)ccc1OC(C)C (centres undefined)	i	i	-8	i	-25	i
Cc1cccc(NC(=O)COC(=O)c2ccc(S(=O)(=O)N3CCCC3)cc2)c1	·	·	·	·	·	i
COC(=O)c1cccc(N2C(=O)c3ccccc3S2(=O)=O)c1	i	i	-17	i	92*	i
